The source made the active and inactive calls. The calls are words filed in the database; no cut-off is given here.
How the values were obtained:
[1] = target: Mast/stem cell growth factor receptor Kit (Homo sapiens) (UniProt P10721); assay: Inhibition of cKit at 5 uM assessed as remaining activity
[2] = target: Ribosomal protein S6 kinase alpha-1 (Homo sapiens) (UniProt Q15418); assay: Inhibition of Rsk1 at 5 uM assessed as remaining activity
[3] = tested on: PC-3; assay: Antiproliferative activity against human PC3 cells assessed as suppression of cell viability by MTT assay; type: functional, cell-based
How it was run: (§1)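 Cancer lines seeded 5000/well and nonmalignant PrEC/MEC 8000/well in 10% FBS, 24 h before treatment. Compound exposure 24 h in 5% FBS medium, 0.1% final DMSO. MTT (0.25 mg/mL) for 1 h at 37°C, dye solubilized in DMSO, absorbance read at 570 nm. Mean ± SD, n = 6.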

[4] = target: Glycogen synthase kinase-3 beta (Homo sapiens) (UniProt P49841); assay: Inhibition of GSK3-beta at 5 uM assessed as remaining activity
How it was run: (§2)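 Panel of 20 recombinant kinases, profiled by a commercial vendor.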

[5] = tested on: PC-3; assay: Suppression of tumor growth in human PC3 cells xenografted in nude mouse at 50 mg/kg/day, po administered for 35 days relative to control; type: functional
How it was run: (§3)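 Male NCr athymic nude mice, s.c. 0.5 × 10^6 PC-3 cells in 50% Matrigel; established tumors randomized (n=6) to daily oral gavage in 0.5% methylcellulose/0.1% Tween 80 in water, 10 μL/g, 35 days; weekly caliper volume = width² × length × 0.52; mean ± SEM, ANOVA or t-test.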

[6] = tested on: Mus musculus; assay: Decrease in phosphorylation of YB-1 in human PC3 cells xenografted nude mouse tumor lysate at 25 mg/kg, po administered for 35 days by Western blot analysis; type: functional, organism-based; parameters: dose 25 mg/kg; settings: Neoplasm, PC-3
How it was run: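 Male NCr athymic nude mice, 5–7 weeks, with s.c. PC-3 xenografts (0.5 × 10^6 cells in 50% Matrigel), dosed by oral gavage once daily for 35 days. Vehicle 0.5% methylcellulose, 0.1% Tween 80 in water, 10 μL/g. Tumors snap-frozen at sacrifice; three tumors per group immunoblotted.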

[7] = target: Scaffold protein ILK (Homo sapiens, UniProt Q13418); assay: Inhibition of human ILK activity assessed myelin basic protein phosphorylation by radiometric kinase assay in the presence of [gamma 32P]ATP
How it was run: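 ILK immunoprecipitated from EGF-pretreated (100 ng/mL, 2 h) PC-3 lysates with protein A/G agarose; reaction in 25 μL with 5 μg MBP and 2.5 μCi [γ-32P]ATP, 30°C for 25 min; SDS-PAGE, autoradiography, densitometry versus DMSO control; mean ± SD, n = 3.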

[8] = tested on: SK-BR-3; assay: Antiproliferative activity against human SKBR3 cells assessed as suppression of cell viability by MTT assay; type: functional, cell-based; how it was run: as §1
[9] = tested on: PC-3; assay: Induction of autophagy in human PC3 cells expressing Atg5 siRNA assessed as LC3-II conversion by Western blot analysis; type: functional, cell-based
How it was run: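 Transient Atg5 siRNA transfection of PC-3 by electroporation, cells used 48 h later, then treated. LC3-II conversion detected by immunoblot: SDS lysis, antibody 1:1000 at 4°C for 2 h, ECL. Representative of three independent experiments.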

[10] = tested on: LNCaP; assay: Antiproliferative activity against human LNCAP cells assessed as suppression of cell viability by MTT assay; type: functional, cell-based; how it was run: as §1
[11] = target: Protein kinase C alpha type (Homo sapiens) (UniProt P17252); assay: Inhibition of PKCalpha at 5 uM assessed as remaining activity
[12] = tested on: SK-BR-3; assay: Reduction in HER2 concentration in human SKBR3 cells after 24 hrs by Western blot analysis; type: functional, cell-based
How it was run: (§4)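 PC-3 versus stable PC-3/CA-ILK, or SKBR3 versus transient SKBR3/CA-ILK (electroporation, used 48 h after), treated 24 h in 5% FBS medium; immunoblotting with ECL; representative of three experiments.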

[13] = tested on: PC-3; assay: Induction of change in cell cycle distribution in human PC3 cells up to 2 uM after 48 hrs by flow cytometry; type: functional, cell-based
How it was run: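 Treated PC-3 cells harvested, fixed in 100% ethanol, stained 30 min at 37°C in the dark with 80 μg/mL PI, 100 μg/mL RNase, 0.1% Triton X-100. Phase distribution by flow cytometry. Mean ± SD, n = 3. Methods give 48 h exposure; the figure legend gives 24 h in 5% FBS.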

[14] = tested on: PC-3; assay: Induction of apoptosis in human PC3 cells assessed as late apoptotic cells at 1 uM by annexin V/PI staining (reference value: 9.8%); type: functional
[15] = tested on: PC-3; assay: Suppression of tumor growth in human PC3 cells xenografted in nude mouse at 25 mg/kg/day, po administered for 35 days relative to control; type: functional; how it was run: as §3
[16] = tested on: SK-BR-3; assay: Reduction in YB-1 mRNA expression in human SKBR3 cells after 24 hrs by RT-PCR analysis; type: functional, cell-based
How it was run: (§5)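 PC-3, PC-3/CA-ILK, SKBR3 and SKBR3/CA-ILK cells treated 24 h in 5% FBS medium; total RNA from 1 × 10^6 cells by Trizol, 1 μg reverse-transcribed, then PCR with gene-specific primers and β-actin reference.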

[17] = tested on: SK-BR-3; assay: Reduction in HER2 mRNA expression in human SKBR3 cells after 24 hrs by RT-PCR analysis; type: functional, cell-based; how it was run: as §5
[18] = target: Tyrosine-protein kinase ABL1 (Homo sapiens) (UniProt P00519); assay: Inhibition of Abl kinase at 5 uM assessed as remaining activity; how it was run: as §2
[19] = tested on: SK-BR-3; assay: Reduction in EGFR mRNA expression in human SKBR3 cells expressing constitutively active ILK after 24 hrs by RT-PCR analysis; type: functional, cell-based; how it was run: as §5
[20] = target: Inhibitor of nuclear factor kappa-B kinase subunit beta (Homo sapiens) (UniProt O14920); assay: Inhibition of IKK-beta at 5 uM assessed as remaining activity; how it was run: as §2
[21] = tested on: PC-3; assay: Reduction in EGFR mRNA expression in human PC3 cells expressing constitutively active ILK after 24 hrs by RT-PCR analysis; type: functional, cell-based; how it was run: as §5
[22] = target: Proto-oncogene tyrosine-protein kinase ROS (Homo sapiens) (UniProt P08922); assay: Inhibition of Ros at 5 uM assessed as remaining activity
[23] = tested on: PC-3; assay: Reduction in YB-1 concentration in human PC3 cells after 24 hrs by Western blot analysis; type: functional, cell-based; how it was run: as §4
[24] = tested on: PC-3; assay: Reduction in YB-1 concentration in human PC3 cells expressing constitutively active ILK after 24 hrs by Western blot analysis; type: functional, cell-based; how it was run: as §4
[25] = target: Serine/threonine-protein kinase mTOR (Homo sapiens) (UniProt P42345); assay: Inhibition of mTOR at 5 uM assessed as remaining activity

Chain of Proto-oncogene tyrosine-protein kinase ROS (Homo sapiens) (P08922 whole entry): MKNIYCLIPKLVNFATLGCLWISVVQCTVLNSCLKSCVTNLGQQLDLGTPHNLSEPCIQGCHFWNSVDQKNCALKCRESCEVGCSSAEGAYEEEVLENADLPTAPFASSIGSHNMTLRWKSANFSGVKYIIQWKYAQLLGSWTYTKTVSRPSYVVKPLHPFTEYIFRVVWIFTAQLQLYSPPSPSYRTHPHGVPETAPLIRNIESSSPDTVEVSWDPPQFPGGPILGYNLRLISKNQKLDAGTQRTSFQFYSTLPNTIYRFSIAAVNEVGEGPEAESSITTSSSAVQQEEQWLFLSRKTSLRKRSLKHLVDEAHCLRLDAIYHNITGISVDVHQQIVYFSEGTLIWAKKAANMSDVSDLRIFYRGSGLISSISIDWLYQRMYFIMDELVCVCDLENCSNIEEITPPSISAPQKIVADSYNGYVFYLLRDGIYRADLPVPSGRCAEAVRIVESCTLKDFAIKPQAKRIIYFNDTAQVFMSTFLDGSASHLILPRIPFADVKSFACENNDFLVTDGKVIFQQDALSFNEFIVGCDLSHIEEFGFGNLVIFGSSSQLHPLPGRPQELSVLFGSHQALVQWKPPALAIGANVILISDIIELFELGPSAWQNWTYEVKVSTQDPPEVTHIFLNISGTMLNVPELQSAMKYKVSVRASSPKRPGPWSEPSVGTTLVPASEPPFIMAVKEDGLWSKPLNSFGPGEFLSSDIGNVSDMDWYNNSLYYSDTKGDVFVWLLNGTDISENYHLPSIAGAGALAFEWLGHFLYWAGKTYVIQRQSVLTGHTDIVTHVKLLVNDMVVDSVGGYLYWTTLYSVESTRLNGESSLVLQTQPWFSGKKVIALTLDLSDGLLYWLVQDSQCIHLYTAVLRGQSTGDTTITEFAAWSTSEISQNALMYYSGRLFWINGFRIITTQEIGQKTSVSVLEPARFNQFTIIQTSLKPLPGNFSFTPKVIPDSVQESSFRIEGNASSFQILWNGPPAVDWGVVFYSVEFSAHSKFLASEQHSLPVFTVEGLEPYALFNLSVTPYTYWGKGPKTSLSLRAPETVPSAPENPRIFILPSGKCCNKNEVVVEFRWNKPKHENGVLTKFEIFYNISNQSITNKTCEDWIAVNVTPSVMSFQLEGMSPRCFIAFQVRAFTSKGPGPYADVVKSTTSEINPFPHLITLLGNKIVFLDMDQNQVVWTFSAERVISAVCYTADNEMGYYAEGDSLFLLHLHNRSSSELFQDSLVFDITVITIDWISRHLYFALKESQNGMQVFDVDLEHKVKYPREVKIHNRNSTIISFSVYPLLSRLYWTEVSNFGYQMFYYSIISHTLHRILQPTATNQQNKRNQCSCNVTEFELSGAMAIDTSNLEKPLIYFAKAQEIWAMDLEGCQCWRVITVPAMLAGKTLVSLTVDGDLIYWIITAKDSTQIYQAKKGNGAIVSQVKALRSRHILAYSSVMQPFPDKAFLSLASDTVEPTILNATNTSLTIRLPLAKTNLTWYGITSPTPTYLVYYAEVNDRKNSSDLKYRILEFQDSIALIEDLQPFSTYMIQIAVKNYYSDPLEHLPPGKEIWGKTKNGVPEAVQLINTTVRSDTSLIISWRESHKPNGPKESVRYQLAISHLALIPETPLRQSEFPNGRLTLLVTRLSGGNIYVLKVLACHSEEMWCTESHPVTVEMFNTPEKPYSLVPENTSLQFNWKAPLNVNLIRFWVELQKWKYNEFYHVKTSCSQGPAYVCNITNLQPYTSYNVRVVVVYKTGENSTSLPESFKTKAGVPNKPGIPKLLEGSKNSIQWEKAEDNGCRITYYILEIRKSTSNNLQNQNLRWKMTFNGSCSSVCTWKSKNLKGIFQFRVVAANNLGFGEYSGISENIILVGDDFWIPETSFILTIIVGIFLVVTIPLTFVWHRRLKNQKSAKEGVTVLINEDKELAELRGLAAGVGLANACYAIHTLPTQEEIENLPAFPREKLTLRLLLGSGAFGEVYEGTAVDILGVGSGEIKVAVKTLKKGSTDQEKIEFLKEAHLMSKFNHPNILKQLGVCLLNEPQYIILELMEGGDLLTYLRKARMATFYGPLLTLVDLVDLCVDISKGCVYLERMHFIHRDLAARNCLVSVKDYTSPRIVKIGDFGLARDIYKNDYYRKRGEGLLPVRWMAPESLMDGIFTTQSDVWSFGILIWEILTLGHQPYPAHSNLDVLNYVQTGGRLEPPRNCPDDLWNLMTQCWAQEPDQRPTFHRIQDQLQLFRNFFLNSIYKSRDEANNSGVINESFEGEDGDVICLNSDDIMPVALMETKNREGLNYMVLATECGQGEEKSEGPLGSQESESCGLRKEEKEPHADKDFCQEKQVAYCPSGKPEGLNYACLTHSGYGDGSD
Chain of Glycogen synthase kinase-3 beta (Homo sapiens) (P49841 whole entry, looked up): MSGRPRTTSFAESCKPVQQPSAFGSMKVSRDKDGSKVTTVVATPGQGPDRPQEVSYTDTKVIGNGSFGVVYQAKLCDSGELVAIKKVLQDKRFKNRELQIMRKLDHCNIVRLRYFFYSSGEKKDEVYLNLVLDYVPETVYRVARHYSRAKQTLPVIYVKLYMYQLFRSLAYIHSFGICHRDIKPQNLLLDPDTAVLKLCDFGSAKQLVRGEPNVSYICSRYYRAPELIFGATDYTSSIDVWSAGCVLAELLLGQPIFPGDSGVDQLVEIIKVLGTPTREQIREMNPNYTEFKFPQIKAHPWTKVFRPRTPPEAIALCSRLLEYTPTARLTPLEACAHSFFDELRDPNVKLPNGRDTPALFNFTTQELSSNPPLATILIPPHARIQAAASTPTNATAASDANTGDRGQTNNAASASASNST
Chain of Mast/stem cell growth factor receptor Kit (Homo sapiens) (P10721 whole entry): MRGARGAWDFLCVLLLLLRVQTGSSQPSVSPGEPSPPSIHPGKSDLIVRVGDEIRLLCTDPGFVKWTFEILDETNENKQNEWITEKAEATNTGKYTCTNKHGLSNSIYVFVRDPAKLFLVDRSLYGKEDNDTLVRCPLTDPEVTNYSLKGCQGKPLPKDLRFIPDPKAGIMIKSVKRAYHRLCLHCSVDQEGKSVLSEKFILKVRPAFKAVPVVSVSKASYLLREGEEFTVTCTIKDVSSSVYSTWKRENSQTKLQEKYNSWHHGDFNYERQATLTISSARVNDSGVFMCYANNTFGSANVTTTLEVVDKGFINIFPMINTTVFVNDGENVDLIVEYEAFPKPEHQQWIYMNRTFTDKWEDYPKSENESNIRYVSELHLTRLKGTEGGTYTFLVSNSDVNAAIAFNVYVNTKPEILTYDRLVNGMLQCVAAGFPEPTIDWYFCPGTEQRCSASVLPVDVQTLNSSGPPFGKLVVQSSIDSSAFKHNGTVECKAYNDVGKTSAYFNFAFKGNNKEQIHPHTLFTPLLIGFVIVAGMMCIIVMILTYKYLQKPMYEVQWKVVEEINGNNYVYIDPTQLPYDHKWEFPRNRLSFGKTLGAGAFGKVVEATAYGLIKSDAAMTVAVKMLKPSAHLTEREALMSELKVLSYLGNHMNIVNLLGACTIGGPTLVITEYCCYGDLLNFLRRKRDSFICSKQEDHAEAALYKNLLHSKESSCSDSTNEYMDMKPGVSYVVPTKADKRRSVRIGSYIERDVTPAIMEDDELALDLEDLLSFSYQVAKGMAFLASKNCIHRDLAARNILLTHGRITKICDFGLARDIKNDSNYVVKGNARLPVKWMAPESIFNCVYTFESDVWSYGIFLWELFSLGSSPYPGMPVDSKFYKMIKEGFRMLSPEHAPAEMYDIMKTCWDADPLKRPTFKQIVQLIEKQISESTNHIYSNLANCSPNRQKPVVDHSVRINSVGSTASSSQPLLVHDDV
Chain of Inhibitor of nuclear factor kappa-B kinase subunit beta (Homo sapiens) (O14920 whole entry): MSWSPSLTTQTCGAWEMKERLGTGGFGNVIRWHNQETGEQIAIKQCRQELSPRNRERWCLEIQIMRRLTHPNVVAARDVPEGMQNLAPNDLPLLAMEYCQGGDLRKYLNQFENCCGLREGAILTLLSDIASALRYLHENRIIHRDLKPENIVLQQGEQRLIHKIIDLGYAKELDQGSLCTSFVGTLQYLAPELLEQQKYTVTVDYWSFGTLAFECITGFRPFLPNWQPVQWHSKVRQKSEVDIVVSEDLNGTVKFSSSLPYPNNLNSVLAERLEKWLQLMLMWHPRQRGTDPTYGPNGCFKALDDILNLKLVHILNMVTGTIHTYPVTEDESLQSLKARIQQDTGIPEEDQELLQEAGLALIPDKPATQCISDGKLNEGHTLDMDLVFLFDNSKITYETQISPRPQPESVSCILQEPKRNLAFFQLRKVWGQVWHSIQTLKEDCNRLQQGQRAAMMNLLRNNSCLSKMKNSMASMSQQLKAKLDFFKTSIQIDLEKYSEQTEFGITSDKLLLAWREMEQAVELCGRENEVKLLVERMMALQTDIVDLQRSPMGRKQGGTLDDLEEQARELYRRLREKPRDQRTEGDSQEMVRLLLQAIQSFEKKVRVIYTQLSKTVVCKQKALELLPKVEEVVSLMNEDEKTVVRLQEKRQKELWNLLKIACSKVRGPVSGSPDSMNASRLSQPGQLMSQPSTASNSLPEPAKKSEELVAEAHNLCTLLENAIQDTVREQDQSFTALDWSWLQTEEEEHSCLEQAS
Chain of Scaffold protein ILK (Q13418 whole entry): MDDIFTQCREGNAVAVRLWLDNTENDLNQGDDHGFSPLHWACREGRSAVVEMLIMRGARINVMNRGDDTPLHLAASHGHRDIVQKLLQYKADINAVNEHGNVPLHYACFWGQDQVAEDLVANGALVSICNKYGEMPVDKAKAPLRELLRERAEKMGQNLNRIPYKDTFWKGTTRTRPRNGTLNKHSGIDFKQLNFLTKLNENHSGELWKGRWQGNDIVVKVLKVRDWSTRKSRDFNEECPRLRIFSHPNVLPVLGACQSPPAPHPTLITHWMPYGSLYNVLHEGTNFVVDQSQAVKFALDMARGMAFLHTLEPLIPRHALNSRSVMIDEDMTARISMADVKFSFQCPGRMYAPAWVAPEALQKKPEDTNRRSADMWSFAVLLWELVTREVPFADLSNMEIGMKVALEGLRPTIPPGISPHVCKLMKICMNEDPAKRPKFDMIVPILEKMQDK

Activity [1]: 100%
Activity [2]: 65%
IC50 [3]: 2000 nM
Activity [4]: 142%
IC50 [7]: 600 nM
IC50 [8]: 1800 nM
IC50 [10]: 1600 nM
Activity [11]: 97%
Activity [18]: 73%
Activity [20]: 102%
Activity [22]: 103%
Activity [25]: 122%
SMILES: CNC(=O)CCc1cc(-c2ccc(-c3ccc(C(F)(F)F)cc3)cc2)n(-c2ccc(N3CCNCC3)cc2)n1
Activity [5]: 62%
Activity [6]: Active
Activity [9]: inactive
Activity [12]: Dose-dependent effect
Activity [13]: inactive
Activity [14]: 10.1%
Activity [15]: 48%
Activity [16]: Dose-dependent effect
Activity [17]: Dose-dependent effect
Activity [19]: inactive
Activity [21]: inactive
Activity [23]: Dose-dependent effect
Activity [24]: inactive
